From ChEMBL document CHEMBL1153829, “Exploiting chemical libraries, structure, and genomics in the search for kinase inhibitors” (Science, 1998)
The source made the active and inactive calls. No cut-off for these calls is given here.

What was measured:
[1] = target: Cyclin-dependent kinase 1/cyclin B1 (Homo sapiens, UniProt P06493); test: Inhibition of human cdc2/cyclin B assessed as [32P] incorporation in histone H1 from [gamma32P]ATP; format: protein-complex assay
[2] = target: Protein kinase C gamma type (Homo sapiens, UniProt P05129); test: Inhibition of human PKCgamma
[3] = target: Protein kinase C delta type (Homo sapiens, UniProt Q05655); test: Inhibition of human PKCdelta
[4] = target: Protein kinase C epsilon type (Homo sapiens, UniProt Q02156); test: Inhibition of human PKCepsilon
[5] = target: Protein kinase C eta type (Homo sapiens, UniProt P24723); test: Inhibition of human PKCeta
[6] = target: Protein kinase C zeta type (Homo sapiens, UniProt Q05513); test: Inhibition of human PKCzeta
[7] = target: Cyclin-dependent kinase 4/cyclin D1 (Homo sapiens, UniProt P11802); test: Inhibition of human cdk4/cyclin D1; format: protein-complex assay
[8] = target: Mitogen-activated protein kinase 3 (Homo sapiens, UniProt P27361); test: Inhibition of human Erk1
[9] = target: c-Jun N-terminal kinase, JNK (Homo sapiens, UniProt P45983+P53779+P45984); test: Inhibition of human JNK
[10] = target: Protein kinase C alpha type (Homo sapiens, UniProt P17252); test: Inhibition of human PKCalpha
[11] = target: T1, Protein kinase C beta type (Homo sapiens, UniProt P05771); test: Inhibition of human PKCbeta1
[12] = target: T1, Protein kinase C beta type; test: Inhibition of human PKCbeta2
[13] = Inhibition of human cAMP-dependent protein kinase
[14] = Inhibition of human cGMP-dependent protein kinase
[15] = Inhibition of human casein kinase 1
[16] = target: Glycogen synthase kinase-3 beta (Homo sapiens, UniProt P49841); test: Inhibition of human GSK3-beta
Casein kinase 2 = Casein kinase 2 (Homo sapiens, UniProt P67870+P68400+P19784+Q8NEV1); test: Inhibition of human casein kinase 2; format: protein assay
[17] = Inhibition of human Raf kinase
[18] = Inhibition of human v-abl
Cdc2 [19] = target: T2, Cdc2 (Patiria pectinifera, UniProt Q17066); test: Inhibition of starfish cdc2/cyclin B assessed as [32P] incorporation in histone H1 from 150 µM [gamma32P]ATP
Cdc2 [20] = target: T2, Cdc2; test: Inhibition of starfish cdc2/cyclin B assessed as [32P] incorporation in histone H1 from 1.5 mM [gamma32P]ATP
[21] = target: T3, Cyclin-dependent kinase 2 (Homo sapiens, UniProt P24941); test: Inhibition of human cdk2/cyclin A
[22] = target: T3, Cyclin-dependent kinase 2; test: Inhibition of human cdk2/cyclin E
[23] = target: Cyclin-dependent kinase 5/CDK5 activator 1 (Homo sapiens, UniProt Q00535); test: Inhibition of human cdk5/p35; format: protein-complex assay
Insulin receptor = Insulin receptor (Homo sapiens, UniProt P06213); test: Inhibition of human insulin receptor
[24] = target: T4, Cyclin-dependent kinase 1 (Saccharomyces cerevisiae S288c, UniProt P00546); test: Inhibition of Saccharomyces cerevisiae cdc28
[25] = Growth inhibition human NCI60 cells; format: functional
KM12 = test: Growth inhibition human KM12 cells; format: functional
NCI-H522 = test: Growth inhibition human NCI-H522 cells; format: functional
MRC5 [26] = test: Cell cycle arrest in human MRC5 cells assessed as accumulation at G1/S phase at high concentration after 18 hrs by FACS analysis; format: functional, cell-based
MRC5 [27] = test: Cell cycle arrest in human MRC5 cells assessed as accumulation at G2/M phase at high concentration after 18 hrs by FACS analysis; format: functional, cell-based
MRC5 [28] = test: Cell cycle arrest in human MRC5 cells assessed as accumulation at G1/S phase at low concentration after 18 hrs by FACS analysis; format: functional, cell-based
Saccharomyces cerevisiae [29] = test: Increase in PHO81 mRNA level in delta snq2, delta pdr5 and delta erg6 knock out yeast YRP1 at 25 µM after 2 hrs by high-density oligonucleotide array; format: functional, organism-based; conditions: 25 M
Outline: (§1)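 Drug-sensitized S. cerevisiae cultures grown to late logarithmic phase, then exposed to 25 μM inhibitor for 2 h. Polyadenylated mRNA isolated, converted to biotin-labeled cRNA and hybridized to a set of four high-density arrays carrying more than 260,000 25-nucleotide oligomers. Transcripts scored as changed when they shifted more than twofold in triplicate hybridizations for each of two independent experiments.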

Saccharomyces cerevisiae [30] = test: Increase in HSP12 mRNA level in delta snq2, delta pdr5 and delta erg6 knock out yeast YRP1 at 25 µM after 2 hrs by high-density oligonucleotide array; format: functional, organism-based; outline: as §1
Saccharomyces cerevisiae [31] = test: Increase in PCL5 mRNA level in delta snq2, delta pdr5 and delta erg6 knock out yeast YRP1 at 25 µM after 2 hrs by high-density oligonucleotide array; format: functional, organism-based; outline: as §1
Saccharomyces cerevisiae [32] = test: Increase in CTT1 mRNA level in delta snq2, delta pdr5 and delta erg6 knock out yeast YRP1 at 25 µM after 2 hrs by high-density oligonucleotide array; format: functional, organism-based; conditions: 25 M; outline: as §1
Saccharomyces cerevisiae [33] = test: Increase in PHO5 mRNA level in delta snq2, delta pdr5 and delta erg6 knock out yeast YRP1 at 25 µM after 2 hrs by high-density oligonucleotide array; format: functional, organism-based; outline: as §1
Saccharomyces cerevisiae [34] = test: Increase in UB14 mRNA level in delta snq2, delta pdr5 and delta erg6 knock out yeast YRP1 at 25 µM after 2 hrs by high-density oligonucleotide array; format: functional, organism-based; outline: as §1
Saccharomyces cerevisiae [35] = test: Increase in PHO84 mRNA level in delta snq2, delta pdr5 and delta erg6 knock out yeast YRP1 at 25 µM after 2 hrs by high-density oligonucleotide array; format: functional, organism-based; outline: as §1
Saccharomyces cerevisiae [36] = test: Increase in PHO8 mRNA level in delta snq2, delta pdr5 and delta erg6 knock out yeast YRP1 at 25 µM after 2 hrs by high-density oligonucleotide array; format: functional, organism-based; outline: as §1
Saccharomyces cerevisiae [37] = test: Increase in YBR296c mRNA level in delta snq2, delta pdr5 and delta erg6 knock out yeast YRP1 at 25 µM after 2 hrs by high-density oligonucleotide array; format: functional, organism-based; conditions: 25 M; outline: as §1
Saccharomyces cerevisiae [38] = test: Increase in PHO80 mRNA level in delta snq2, delta pdr5 and delta erg6 knock out yeast YRP1 at 25 µM after 2 hrs by high-density oligonucleotide array; format: functional, organism-based; outline: as §1
[39] = target: T4, Cyclin-dependent kinase 1; test: Inhibition of yeast W303 cdc28 phosphorylation assessed as [32P] incorporation in histone H1 from [gamma32P]ATP by scintillation counting
[40] = target: Cyclin-dependent protein kinase PHO85 (Saccharomyces cerevisiae S288c, UniProt P17157); test: Inhibition of yeast W303 Pho85 phosphorylation assessed as [32P] incorporation in histone H1 from [gamma32P]ATP by scintillation counting
[41] = target: Serine/threonine-protein kinase KIN28 (Saccharomyces cerevisiae S288c, UniProt P06242); test: Inhibition of yeast W303 Kin28 phosphorylation assessed as [32P] incorporation in histone H1 from [gamma32P]ATP by scintillation counting
[42] = target: Meiotic mRNA stability protein kinase SSN3 (Saccharomyces cerevisiae S288c, UniProt P39073); test: Inhibition of yeast W303 Srb10 phosphorylation assessed as [32P] incorporation in histone H1 from [gamma32P]ATP by scintillation counting
[43] = target: Serine/threonine-protein kinase CAK1 (Saccharomyces cerevisiae S288c, UniProt P43568); test: Inhibition of yeast W303 Cak1 phosphorylation assessed as [32P] incorporation in histone H1 from [gamma32P]ATP by scintillation counting
Saccharomyces cerevisiae [44] = test: Growth inhibition of delta snq2, delta pdr5 and delta erg6 knock out yeast YRP1 after 2 hrs; format: functional
Saccharomyces cerevisiae [45] = test: Growth inhibition of delta snq2, delta pdr5 and delta erg6 knock out yeast YRP1 assessed as induction of uniform arrest morphology; format: functional, organism-based
Saccharomyces cerevisiae [46] = test: Growth inhibition of delta snq2, delta pdr5 and delta erg6 knock out yeast YRP1 assessed as synchronization by FACS analysis; format: functional, organism-based

T1 sequence (P05771 whole entry): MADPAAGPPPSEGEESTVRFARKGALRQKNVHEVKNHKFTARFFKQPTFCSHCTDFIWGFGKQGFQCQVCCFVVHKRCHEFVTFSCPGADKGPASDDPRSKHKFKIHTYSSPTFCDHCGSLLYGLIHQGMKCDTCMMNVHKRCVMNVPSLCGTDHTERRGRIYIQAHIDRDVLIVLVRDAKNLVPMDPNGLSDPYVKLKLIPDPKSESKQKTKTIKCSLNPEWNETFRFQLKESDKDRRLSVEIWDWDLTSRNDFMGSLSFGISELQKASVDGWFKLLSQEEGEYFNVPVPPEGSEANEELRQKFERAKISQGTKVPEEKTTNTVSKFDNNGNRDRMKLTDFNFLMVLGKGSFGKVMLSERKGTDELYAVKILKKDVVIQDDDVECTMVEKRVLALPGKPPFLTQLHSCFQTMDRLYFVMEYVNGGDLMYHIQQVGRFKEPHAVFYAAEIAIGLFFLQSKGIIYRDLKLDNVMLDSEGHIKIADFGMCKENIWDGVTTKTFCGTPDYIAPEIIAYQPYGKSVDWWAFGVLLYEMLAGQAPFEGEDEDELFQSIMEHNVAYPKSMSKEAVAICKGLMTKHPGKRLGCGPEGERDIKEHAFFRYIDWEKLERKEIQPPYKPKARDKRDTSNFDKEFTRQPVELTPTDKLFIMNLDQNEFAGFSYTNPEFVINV
T4 sequence (P00546 whole entry): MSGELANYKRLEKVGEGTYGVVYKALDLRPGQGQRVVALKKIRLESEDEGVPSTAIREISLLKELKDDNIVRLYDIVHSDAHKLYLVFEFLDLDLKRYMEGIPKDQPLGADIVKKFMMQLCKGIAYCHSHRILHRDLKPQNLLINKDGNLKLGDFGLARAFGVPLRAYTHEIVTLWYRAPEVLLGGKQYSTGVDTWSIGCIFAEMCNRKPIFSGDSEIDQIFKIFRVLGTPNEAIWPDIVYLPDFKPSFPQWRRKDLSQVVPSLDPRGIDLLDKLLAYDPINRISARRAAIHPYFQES
T2 sequence (Q17066 whole entry): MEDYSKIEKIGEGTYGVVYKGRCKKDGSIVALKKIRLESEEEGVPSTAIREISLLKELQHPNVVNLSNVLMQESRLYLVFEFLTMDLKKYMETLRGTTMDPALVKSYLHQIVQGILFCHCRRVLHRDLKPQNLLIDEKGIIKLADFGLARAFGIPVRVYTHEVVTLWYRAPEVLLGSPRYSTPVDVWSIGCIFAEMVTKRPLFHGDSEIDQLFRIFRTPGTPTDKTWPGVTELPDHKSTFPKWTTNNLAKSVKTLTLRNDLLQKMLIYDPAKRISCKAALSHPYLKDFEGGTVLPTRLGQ
Sequence of Cyclin-dependent kinase 4/cyclin D1 (P11802 whole entry): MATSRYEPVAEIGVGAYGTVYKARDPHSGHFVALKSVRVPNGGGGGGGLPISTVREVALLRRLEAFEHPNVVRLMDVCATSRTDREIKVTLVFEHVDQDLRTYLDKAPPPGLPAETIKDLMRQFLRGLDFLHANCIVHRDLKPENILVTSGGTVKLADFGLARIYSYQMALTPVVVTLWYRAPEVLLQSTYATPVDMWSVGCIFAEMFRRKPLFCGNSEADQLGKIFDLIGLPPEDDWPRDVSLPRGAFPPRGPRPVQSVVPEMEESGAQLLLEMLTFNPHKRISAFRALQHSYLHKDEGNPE
Sequence of Cyclin-dependent kinase 4/cyclin D1 (P24385 whole entry, further chain): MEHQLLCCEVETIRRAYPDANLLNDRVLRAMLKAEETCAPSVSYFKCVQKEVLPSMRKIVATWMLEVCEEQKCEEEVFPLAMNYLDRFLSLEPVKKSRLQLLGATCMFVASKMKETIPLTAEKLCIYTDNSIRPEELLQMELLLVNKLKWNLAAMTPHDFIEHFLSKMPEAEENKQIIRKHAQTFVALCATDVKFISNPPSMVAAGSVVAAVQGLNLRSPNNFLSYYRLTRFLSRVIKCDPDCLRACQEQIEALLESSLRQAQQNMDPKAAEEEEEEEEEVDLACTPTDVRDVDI
Sequence of Protein kinase C eta type (P24723 whole entry): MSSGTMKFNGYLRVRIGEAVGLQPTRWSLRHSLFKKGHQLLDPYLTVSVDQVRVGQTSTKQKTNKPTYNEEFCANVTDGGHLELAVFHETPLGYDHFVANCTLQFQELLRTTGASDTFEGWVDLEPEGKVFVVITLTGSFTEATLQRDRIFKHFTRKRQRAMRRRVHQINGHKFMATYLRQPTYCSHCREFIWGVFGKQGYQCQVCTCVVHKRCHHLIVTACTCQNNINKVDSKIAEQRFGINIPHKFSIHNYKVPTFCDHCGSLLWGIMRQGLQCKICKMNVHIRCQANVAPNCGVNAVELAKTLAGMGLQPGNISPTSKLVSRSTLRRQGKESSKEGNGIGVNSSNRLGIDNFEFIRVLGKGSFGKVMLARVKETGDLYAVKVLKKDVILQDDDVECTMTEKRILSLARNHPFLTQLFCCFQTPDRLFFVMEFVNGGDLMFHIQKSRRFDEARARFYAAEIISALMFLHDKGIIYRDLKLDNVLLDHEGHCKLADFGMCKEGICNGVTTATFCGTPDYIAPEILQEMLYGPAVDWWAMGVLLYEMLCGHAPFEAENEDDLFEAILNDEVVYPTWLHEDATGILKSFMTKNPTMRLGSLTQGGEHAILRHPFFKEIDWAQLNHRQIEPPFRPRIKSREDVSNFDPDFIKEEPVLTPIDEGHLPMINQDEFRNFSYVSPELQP
Sequence of Protein kinase C epsilon type (Q02156 whole entry): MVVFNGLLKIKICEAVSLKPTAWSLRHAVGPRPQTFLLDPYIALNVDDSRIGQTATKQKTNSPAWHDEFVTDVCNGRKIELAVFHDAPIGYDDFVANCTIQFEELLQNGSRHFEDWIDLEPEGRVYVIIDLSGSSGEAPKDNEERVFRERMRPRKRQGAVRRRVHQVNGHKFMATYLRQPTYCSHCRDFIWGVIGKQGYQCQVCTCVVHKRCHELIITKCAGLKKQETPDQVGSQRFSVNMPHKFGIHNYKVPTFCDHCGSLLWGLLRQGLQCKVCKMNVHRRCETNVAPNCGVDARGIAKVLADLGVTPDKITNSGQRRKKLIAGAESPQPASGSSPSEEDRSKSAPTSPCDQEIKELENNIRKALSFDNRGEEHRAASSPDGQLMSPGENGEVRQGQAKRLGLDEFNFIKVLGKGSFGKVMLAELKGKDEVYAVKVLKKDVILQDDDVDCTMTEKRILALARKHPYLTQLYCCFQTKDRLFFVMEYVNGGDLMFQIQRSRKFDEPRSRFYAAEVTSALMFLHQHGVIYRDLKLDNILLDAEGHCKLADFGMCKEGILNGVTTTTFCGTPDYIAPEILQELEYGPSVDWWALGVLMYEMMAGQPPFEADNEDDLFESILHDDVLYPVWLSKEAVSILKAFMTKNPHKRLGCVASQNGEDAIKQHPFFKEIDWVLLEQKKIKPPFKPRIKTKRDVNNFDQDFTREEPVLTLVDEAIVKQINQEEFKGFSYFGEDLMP
Sequence of Protein kinase C zeta type (Q05513 whole entry): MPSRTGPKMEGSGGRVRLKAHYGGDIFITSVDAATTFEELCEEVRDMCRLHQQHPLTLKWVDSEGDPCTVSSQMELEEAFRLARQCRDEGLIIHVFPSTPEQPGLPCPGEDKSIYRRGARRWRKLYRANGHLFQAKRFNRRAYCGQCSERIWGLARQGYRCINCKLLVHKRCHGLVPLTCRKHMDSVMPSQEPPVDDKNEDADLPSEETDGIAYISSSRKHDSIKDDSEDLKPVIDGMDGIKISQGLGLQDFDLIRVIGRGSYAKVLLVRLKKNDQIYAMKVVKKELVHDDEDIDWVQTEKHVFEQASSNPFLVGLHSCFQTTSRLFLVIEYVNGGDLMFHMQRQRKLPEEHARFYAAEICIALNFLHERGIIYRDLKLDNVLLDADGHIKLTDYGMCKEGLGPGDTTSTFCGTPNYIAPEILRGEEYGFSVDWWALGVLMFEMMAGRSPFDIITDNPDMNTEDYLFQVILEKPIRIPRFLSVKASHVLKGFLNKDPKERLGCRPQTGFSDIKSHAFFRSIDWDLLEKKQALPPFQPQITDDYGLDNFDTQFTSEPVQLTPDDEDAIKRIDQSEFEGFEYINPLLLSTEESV
Sequence of Mitogen-activated protein kinase 3 (P27361 whole entry): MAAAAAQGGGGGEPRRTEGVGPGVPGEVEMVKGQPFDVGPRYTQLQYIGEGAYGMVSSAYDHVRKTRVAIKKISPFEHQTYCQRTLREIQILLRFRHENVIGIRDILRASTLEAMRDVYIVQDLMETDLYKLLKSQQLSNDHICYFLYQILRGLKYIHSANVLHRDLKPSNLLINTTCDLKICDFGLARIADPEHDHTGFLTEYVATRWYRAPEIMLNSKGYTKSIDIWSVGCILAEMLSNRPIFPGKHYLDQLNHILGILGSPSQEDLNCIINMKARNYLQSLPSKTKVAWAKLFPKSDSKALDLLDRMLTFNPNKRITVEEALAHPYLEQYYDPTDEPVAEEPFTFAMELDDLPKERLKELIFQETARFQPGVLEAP

Compound	IC50 [2] [µM]	IC50 [3] [µM]	IC50 [4] [µM]	IC50 [5] [µM]	IC50 [6] [µM]	IC50 [7] [µM]	IC50 [8] [µM]	IC50 [9] [µM]	IC50 [10] [µM]	IC50 [11] [µM]	IC50 [12] [µM]	IC50 [13] [µM]	IC50 [14] [µM]	IC50 [15] [µM]	IC50 [16] [µM]	IC50 (Casein kinase 2) [µM]	IC50 [17] [µM]	IC50 [18] [µM]	further results
CC(C)n1cnc2c(Nc3cccc(Cl)c3)nc(NCCO)nc21	–	–	–	–	–	–	–	–	–	–	–	–	–	–	–	–	–	–	IC50 [1]: 0.34 µM
CC(C)[C@H](CO)Nc1nc(Nc2ccc(C(=O)O)c(Cl)c2)c2ncn(C(C)C)c2n1 [PURVALANOL B]	> 100	> 100	> 100	> 100	> 100	> 10	3.33	> 10	> 100	> 100	> 100	3.8	> 100	> 3.33	> 10	> 10	> 10	> 100	–
CC(C)[C@H](CO)Nc1nc(Nc2cccc(Cl)c2)c2ncn(C(C)C)c2n1 [PURVALANOLA]	> 10	> 100	> 100	> 100	> 100	0.85	9	> 1	> 10	> 10	> 10	9	> 10	> 3.33	> 10	> 10	> 1	> 10	IC50 (Cdc2 [19]): 0.04 µM; IC50 (Cdc2 [20]): 0.5 µM; IC50 [21]: 0.07 µM; IC50 [22]: 0.035 µM; IC50 [23]: 0.075 µM; IC50 (Insulin receptor): 5 µM; IC50 [24]: 0.08 µM; GI50 [25]: 2 µM; GI50 (KM12): 0.076 µM; GI50 (NCI-H522): 0.347 µM
COc1ccc(CNc2nc(N(CCO)CCO)nc3c2ncn3C(C)C)cc1	–	–	–	–	–	–	–	–	–	–	–	–	–	–	–	–	–	–	Activity (MRC5 [26]): Active; Activity (MRC5 [27]): Active; Activity (MRC5 [28]): Active
CC(C)n1cnc2c(N(C)c3cccc(Cl)c3)nc(NCCO)nc21	–	–	–	–	–	–	–	–	–	–	–	–	–	–	–	–	–	–	Activity (Saccharomyces cerevisiae [29]): inactive; Activity (Saccharomyces cerevisiae [30]): inactive; Activity (Saccharomyces cerevisiae [31]): inactive; Activity (Saccharomyces cerevisiae [32]): inactive; Activity (Saccharomyces cerevisiae [33]): inactive; Activity (Saccharomyces cerevisiae [34]): inactive; Activity (Saccharomyces cerevisiae [35]): inactive; Activity (Saccharomyces cerevisiae [36]): inactive; Activity (Saccharomyces cerevisiae [37]): inactive; Activity (Saccharomyces cerevisiae [38]): inactive; IC50 [39]: > 500 µM; IC50 [40]: > 500 µM; IC50 [41]: > 500 µM; IC50 [42]: > 500 µM; IC50 [43]: > 500 µM; GI50 (Saccharomyces cerevisiae [44]): 200 µM; Activity (Saccharomyces cerevisiae [45]): inactive; Activity (Saccharomyces cerevisiae [46]): inactive
